Measurements gathered from unrelated publications.
Each line is one published result; the experiments were not run side by side.
Read-out: cell growth or viability

O=C(C=Cc1ccccc1)Nc1cc(-c2ccnc(N3CCC(O)CC3)c2)ccn1  IC50 (HCC1937; MTT; 72 h): 528 nM
CC(C)(C)c1cnc(CSc2cnc(NC(=O)C3CCN(CCCCCSc4cccc5c4CN(C4CCC(=O)NC4=O)C5=O)CC3)s2)o1 (centres unmarked)  viability (HuT78; trypan blue; 0.25 µM, 48 h): 9.46%
Nc1ccc(/C=C/C(=O)N2CCc3c(oc4c(-c5ccc(F)cc5)cc(-c5ccc(C(=O)N6C[C@@H]7[C@H](C6)C7(F)F)nn5)cc34)C2)cn1  IC50 (Pan02; CCK-8; 72 h): 300 nM
O=C1C(O)=C([C@H]2CC[C@H](c3ccc(Cl)cc3)CC2)C(=O)c2ccccc21  IC50 (SH-SY5Y; resazurin): > 50000 nM
CCNCCCn1c2c(c3cc(OC)c(OC)cc3c1=O)C(=O)c1cc3c(nc1-2)OCO3  IC50 (SK-N-MC; MTS; 72 h): 137 nM
Nc1ccc(/C=C/C(=O)N2CCc3c(oc4c(-c5ccc(F)cc5)cc(-c5ccc(C(=O)N6CCC(F)(F)CC6)nn5)cc34)C2)cn1  IC50 (Pan02; CCK-8; 72 h): 250 nM
C=CC(=O)NC1CCN(c2ncc3ncnc(Nc4ccc(Oc5ccc6c(c5)ncn6C)c(C)c4)c3n2)CC1  EC50 (KNS-62): 11 nM
CCN(CC)Cc1cc(Nc2ccnc3cc(Cl)ccc23)ccc1O  IC50 (SH-SY5Y; resazurin): 17000 nM
COc1cc2c3c(n(CCCNCCO)c(=O)c2cc1OC)-c1nc2c(cc1C3=O)OCO2  IC50 (SK-N-MC; MTS; 72 h): 173 nM
[H]/N=C(\N/C(=N/[H])Nc1ccc(Cl)cc1)NC(C)C  IC50 (SH-SY5Y; resazurin): > 50000 nM
CC(C)(C)c1cnc(CSc2cnc(NC(=O)C3CCN(CCCCCCCCSc4cccc5c4CN(C4CCC(=O)NC4=O)C5=O)CC3)s2)o1 (centres unmarked)  viability (HuT78; trypan blue; 0.25 µM, 48 h): 22.4%
CC(C)c1ccccc1[C@@H]1CCCN1C1CC2(CCN(c3ccc(C(=O)NS(=O)(=O)c4ccc(NC[C@H]5CC[C@](C)(O)CC5)c([N+](=O)[O-])c4)c(Oc4cnc5[nH]ccc5c4)c3)CC2)C1  IC50 (MM.1R; ATP luminescence; 48 h): 7430 nM
CCN(CC)CCCC(C)Nc1ccnc2cc(Cl)ccc12 (centres unmarked)  IC50 (SH-SY5Y; resazurin): 44000 nM
C#Cc1nc(C2=C(C)C(OC(=O)C(C)(C)C)/C(=N\OC(=O)C(C)(C)C)C2)cs1 (centres unmarked)  CC50 (HT-1080): 73 nM
